Experimental data taken from ChEMBL document CHEMBL1126796, “2-(Alkylamino)nicotinic acid and analogs. Potent angiotensin II antagonists” (J Med Chem, 1993).
The source made the active and inactive calls. The rule behind the calls is not given here.

Tests used:
[1] = tested on: Rattus norvegicus; test: % decrease in blood pressure after 4 hours at a dose of 1 mg/kg in male rats by using Furosemide-treated spontaneous hypertensive model; IA means inactive; assay type: functional, organism-based; set-up: dose 1 mg/kg
Method in brief: (§1)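 Male SHR, 20-24 weeks old, pretreated with furosemide 10 mg/kg sc at 22 and 4 h before the experiment; compound dosed orally. Arterial pressure was recorded from an indwelling femoral artery catheter with on-line blood pressure and heart rate analysis. Read-out is % fall in blood pressure at 4 h and at 24 h, ±SEM, with number of rats.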

[2] = tested on: Rattus norvegicus; test: % decrease in blood pressure after 24 hours at a dose of 1 mg/kg in male rats by using Furosemide-treated spontaneous hypertensive model; assay type: functional; method in brief: as §1
[3] = tested on: Rattus norvegicus; test: % decrease in blood pressure after 4 hours at a dose of 1 mg/kg in male rats by using Furosemide-treated spontaneous hypertensive model; assay type: functional; method in brief: as §1
[4] = tested on: Rattus norvegicus; test: % decrease in blood pressure after 4 hours at a dose of 10 mg/kg in male rats by using Renal artery hypertensive model; assay type: functional
Method in brief: (§2)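 Male Sprague-Dawley rats (300-350 g) were made hypertensive by renal artery ligation and used on day 6 or 7 after ligation. Arterial pressure was measured from an indwelling femoral artery catheter, with blood pressure and heart rate recorded on line. Read-out is % decrease in blood pressure at 4 h, ±SEM, with number of rats.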

[5] = biological target: T1, Type-1 angiotensin II receptor A (Rattus norvegicus, UniProt P25095); test: Binding affinity against angiotensin II receptor from rat liver
T1 sequence (P25095 whole entry): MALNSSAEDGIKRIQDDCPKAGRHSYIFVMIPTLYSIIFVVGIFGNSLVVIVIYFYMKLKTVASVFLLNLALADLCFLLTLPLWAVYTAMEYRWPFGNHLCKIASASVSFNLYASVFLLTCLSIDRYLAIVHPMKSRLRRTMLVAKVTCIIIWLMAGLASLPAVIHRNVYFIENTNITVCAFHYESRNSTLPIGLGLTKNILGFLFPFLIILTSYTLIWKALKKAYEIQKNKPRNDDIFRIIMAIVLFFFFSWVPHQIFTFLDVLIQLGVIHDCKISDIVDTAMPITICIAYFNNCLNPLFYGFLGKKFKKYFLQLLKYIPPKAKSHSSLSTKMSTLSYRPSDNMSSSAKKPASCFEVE
Method in brief: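 Rat liver membranes were incubated with [125I]-saralasin to measure angiotensin II type 1 receptor binding. Nonspecific binding was defined with 1 µM angiotensin.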

[6] = tested on: Rattus norvegicus; test: % decrease in blood pressure after 4 hours in male rats at a dose of 10 mg/kg by using Renal artery hypertensive model; assay type: functional; method in brief: as §2
[7] = tested on: Rattus norvegicus; test: % decrease in blood pressure after 4 hours at a dose of 30 mg/kg in male rats by using Renal artery hypertensive model; assay type: functional; method in brief: as §2

For `CCCN(Cc1ccc(-c2ccccc2-c2nn[nH]n2)cc1)c1ncccc1C(=O)OC`, the “Decrease in blood pressure” value [1] was “inactive”.

In the case of `CCCCN(Cc1ccc(-c2ccccc2-c2nn[nH]n2)cc1)c1nccnc1C(=O)O`, the “Decrease in blood pressure” value [2] is reported as 21% and the “Decrease in blood pressure” value [3] is reported as 7%.

With `CCCCc1nc(Cl)c(C(=O)O)n1Cc1ccc(-c2ccccc2-c2nn[nH]n2)cc1` [CARBOXYLIC ACID METABOLITE] the “Decrease in blood pressure” value [4] was 40%.

With `CCCN(Cc1ccc(-c2ccccc2-c2nn[nH]n2)cc1)c1nc(C)cnc1C(=O)O` the “Decrease in blood pressure” value [2] was 18% and the “Decrease in blood pressure” value [3] was 2%.

In the case of `CCCN(Cc1ccc(-c2ccccc2-c2nn[nH]n2)cc1)c1nc(C)ncc1C(=O)O`, the Ki [5] is reported as 2.78 nM, the “Decrease in blood pressure” value [6] is reported as 15% and the “Decrease in blood pressure” value [7] is reported as 18%.
